Data taken from ChEMBL document CHEMBL1125321, “Synthesis and biological activity of 13-epi-avermectins: potent anthelmintic agents with an increased margin of safety” (J Med Chem, 1992).

Legend:
[1] = Compound is evaluated for acute toxicity in mice; type: organism-based; details: mouse, in vivo
In short: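 Male CD-1 mice, groups of five per dose randomly allocated; several doses given orally in vehicle by calibrated syringe with blunt-tipped needle. Deaths counted 7 days after dosing; estimated LD50 derived by the method of dose-pair responses.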

[2] = system: Artemia salina; assay: Compound is evaluated in vitro for brine shrimp (Artemia salina) activity.; type: functional
[3] = system: Cooperia; assay: Compound is evaluated in vivo for anthelmintic activity against Cooperia species (C. species) parasite in sheep; activity at 0.1 mg/kg; type: functional
In short: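 Sheep with patent nematode infections, randomly assigned to treatment or control; one sheep per compound, two vehicle-only controls. Single oral dose of 0.1 mg/kg. Necropsy 7 days after dosing to count residual worm burdens. Efficacy is % reduction from control, scored 0 = <50%, 1 = 51–75%, 2 = 76–95%, 3 = >95%.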

[4] = system: Haemonchus contortus; assay: Compound is evaluated in vivo for anthelmintic activity against Haemonchus contortus (H.c) parasite in sheep; activity at 0.1 mg/kg; type: functional
In short: (§1)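 Sheep with patent infections randomly assigned; one sheep per compound, two vehicle-only controls. Single oral dose 0.1 mg/kg. Necropsy 7 days post-dose, residual worm burdens counted. Efficacy as % reduction from control, scored 0 = <50%, 1 = 51-75%, 2 = 76-95%, 3 = >95%.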

[5] = system: Oesophagostomum columbianum; assay: Compound is evaluated in vivo for anthelmintic activity against Oesophagostomum columbianum (Oe. c) parasite in sheep; activity at 0.1 mg/kg; type: functional; in short: as §1
[6] = system: Teladorsagia circumcincta; assay: Compound is evaluated in vivo for anthelmintic activity against Ostertagia circumcincta (Os. c) parasite in sheep; activity at 0.1 mg/kg; type: functional; in short: as §1
[7] = system: Trichostrongylus axei; assay: Compound is evaluated in vivo for anthelmintic activity against Trichostrongylus axei (T.a) parasite in sheep; activity at 0.1 mg/kg; type: functional; in short: as §1
[8] = system: Trichostrongylus colubriformis; assay: Compound is evaluated in vivo for anthelmintic activity against Trichostrongylus colubriformis (T.c) parasite in sheep; activity at 0.1 mg/kg; type: functional; in short: as §1
[9] = system: Cooperia; assay: Compound is evaluated in vivo for anthelmintic activity against Cooperia species (C. species) parasite in sheep; activity at 0.1 mg/kg; value ranges from 76-95%; type: functional; in short: as §1

Compound	LD50 [1]	IC100 [2]	Activity [3]	Activity [4]	Activity [5]	Activity [6]	Activity [7]	Activity [8]	Activity [9]
CC[C@H](C)[C@H]1O[C@]2(C=C[C@@H]1C)C[C@@H]1C[C@@H](C/C=C(\C)[C@@H](O[C@H]3C[C@H](OC)[C@@H](O[C@H]4C[C@H](OC)[C@@H](O)[C@H](C)O4)[C@H](C)O3)[C@@H](C)/C=C/C=C3\CO[C@@H]4[C@H](O)C(C)=C[C@@H](C(=O)O1)[C@]34O)O2 [ABAMECTIN COMPONENT B1A]	19 mg/kg	356 ng/mL							
COC1CC(OC2C(C)OC(O[C@@H]3/C(C)=C/C[C@@H]4C[C@@H](C[C@]5(CC(O)[C@H](C)[C@@H](C(C)C)O5)O4)OC(=O)[C@@H]4C=C(C)[C@@H](O)[C@H]5OC/C(=C\C=C\[C@@H]3C)[C@]54O)CC2OC)OC(C)C1O (some centres undefined) [AVERMECTIN B2]	50 mg/kg	220 ng/mL	>95%	>95%	>95%	>95%	>95%	>95%	
CC[C@H](C)[C@H]1O[C@@]2(C[C@@H]3C[C@@H](C/C=C(\C)[C@H](O[C@H]4C[C@H](OC)C(O[C@H]5C[C@H](OC)[C@@H](O)[C@H](C)O5)[C@H](C)O4)[C@@H](C)/C=C/C=C4\CO[C@@H]5[C@H](O)C(C)=C[C@@H](C(=O)O3)[C@]45O)O2)C[C@H](O)[C@@H]1C (some centres undefined)	540 mg/kg	650 ng/mL	>95%	>95%	>95%	>95%	>95%	>95%	
CCC(C)C1O[C@]2(C=C[C@@H]1C)C[C@@H]1CC(C/C=C(\C)[C@@H](OC3C[C@H](OC)[C@@H](OC4C[C@H](OC)[C@@H](O)[C@H](C)O4)[C@H](C)O3)[C@@H](C)/C=C/C=C3\COC4[C@H](O)C(C)=CC(C(=O)O1)[C@]34O)O2 (some centres undefined) [AVERMECTIN B1A]			>95%	>95%	>95%	>95%	>95%	>95%	
CC[C@H](C)[C@H]1O[C@]2(C=C[C@@H]1C)C[C@@H]1C[C@@H](C/C=C(\C)[C@H](O[C@@H]3C[C@H](OC)C(O[C@H]4C[C@H](OC)[C@@H](O)[C@H](C)O4)[C@H](C)O3)[C@@H](C)/C=C/C=C3\CO[C@@H]4[C@H](O)C(C)=C[C@@H](C(=O)O1)[C@]34O)O2 (some centres undefined)		10415 ng/mL							
CC[C@H](C)[C@H]1O[C@@]2(C[C@@H]3C[C@@H](C/C=C(\C)[C@H](O[C@@H]4C[C@H](OC)C(O[C@H]5C[C@H](OC)[C@@H](O)[C@H](C)O5)[C@H](C)O4)[C@@H](C)/C=C/C=C4\CO[C@@H]5[C@H](O)C(C)=C[C@@H](C(=O)O3)[C@]45O)O2)C[C@H](O)[C@@H]1C (some centres undefined)		20850 ng/mL							
CC[C@H](C)[C@H]1O[C@]2(C=C[C@@H]1C)C[C@@H]1C[C@@H](C/C=C(\C)[C@H](O[C@H]3C[C@H](OC)C(O[C@H]4C[C@H](OC)[C@@H](O)[C@H](C)O4)[C@H](C)O3)[C@@H](C)/C=C/C=C3\CO[C@@H]4[C@H](O)C(C)=C[C@@H](C(=O)O1)[C@]34O)O2 (some centres undefined)	160 mg/kg	870 ng/mL		>95%	>95%	>95%	>95%	>95%	76%
